Test results taken from ChEMBL document CHEMBL1147105, “In vitro and in vivo activities of PD 0305970 and PD 0326448, new bacterial gyrase/topoisomerase inhibitors with potent antibacterial activities versus multidrug-resistant gram-positive and fastidious organism groups” (2007).
Converted amounts (≈) assume the structure as drawn.

Experiments:
Streptococcus mitis = assay: Antibacterial activity against Streptococcus mitis; format: functional
Summary of the method: (§1)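 Broth microdilution MIC following CLSI guidelines, in cation-adjusted Mueller-Hinton broth with 3% lysed horse blood. Plates incubated at 35°C. Clinical isolates and reference strains, with identity confirmed by standard microbiological methods.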

[1] = test system: Fusobacterium necrophorum; assay: Antibacterial activity against Fusobacterium necrophorum; format: functional
Summary of the method: (§2)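 Anaerobic broth microdilution MIC following CLSI guidelines, in supplemented Brucella broth. Run in an anaerobe chamber under 5% CO2, 5% H2 and 90% N2 at 35°C, and read after 48 h. Reported as MIC range, MIC50 and MIC90.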

Streptococcus pyogenes = assay: Antibacterial activity against Streptococcus pyogenes; format: functional; summary of the method: as §1
Enterococcus faecium [2] = assay: Antibacterial activity against VanA-resistant Enterococcus faecium; format: functional
Summary of the method: (§3)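 Broth microdilution MIC per CLSI guidelines, incubated at 35°C. Cation-adjusted Mueller-Hinton broth for nonfastidious organisms and staphylococci. Streptococci tested in the same broth with 3% lysed horse blood. Anaerobes tested in supplemented Brucella broth inside an anaerobe chamber (5% CO2, 5% H2, 90% N2), read after 48 h. Strains were mainly recent clinical isolates with confirmed identity.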

Acinetobacter sp. = assay: Antibacterial activity against Acinetobacter sp.; format: functional
Summary of the method: (§4)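 Broth microdilution MIC following CLSI guidelines, in cation-adjusted Mueller-Hinton broth, incubated at 35°C. Recent clinical isolates and reference strains, with identity confirmed by automated and standard microbiological methods. Results reported as MIC range, MIC50 and MIC90.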

Shigella dysenteriae = assay: Antibacterial activity against Shigella dysenteriae; format: functional
Haemophilus influenzae [3] = assay: Antibacterial activity against beta-lactamase positive Haemophilus influenzae; format: functional
Summary of the method: (§5)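 Broth microdilution MIC following CLSI guidelines, in Haemophilus test medium at 35°C.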

Streptococcus sanguinis = assay: Antibacterial activity against Streptococcus sanguis; format: functional; summary of the method: as §1
Fusobacterium sp. = assay: Antibacterial activity against Fusobacterium sp.; format: functional; summary of the method: as §2
Neisseria gonorrhoeae = assay: Antibacterial activity against Neisseria gonorrhoeae; format: functional
Summary of the method: (§6)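 MIC by broth microdilution in gonococcal broth, incubated at 35°C in 5% CO2. Reported as MIC range, MIC50 and MIC90.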

Legionella pneumophila = assay: Antibacterial activity against Legionella pneumophila; format: functional
Summary of the method: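 Broth microdilution MIC per CLSI guidelines, run in buffered yeast extract α-ketoglutarate broth at 35°C and read after 48 h.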

Shigella flexneri = assay: Antibacterial activity against Shigella flexneri; format: functional; summary of the method: as §4
Streptococcus pneumoniae [4] = assay: Antibacterial activity against penicillin-intermediate resistant Streptococcus pneumoniae; format: functional; summary of the method: as §3
Serratia marcescens = assay: Antibacterial activity against Serratia marcescens; format: functional; summary of the method: as §4
Streptococcus pneumoniae [5] = assay: Antibacterial activity against levofloxacin-resistant Streptococcus pneumoniae; format: functional; summary of the method: as §3
Corynebacterium jeikeium = assay: Antibacterial activity against Corynebacterium jeikeium; format: functional
Summary of the method: (§7)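 Broth microdilution MIC following CLSI guidelines, in cation-adjusted Mueller-Hinton broth containing 3% lysed horse blood, incubated at 35°C. Clinical isolates with identity confirmed. Reported as MIC range, MIC50 and MIC90.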

Enterococcus faecalis [6] = assay: Antibacterial activity against VanB-resistant Enterococcus faecalis; format: functional; summary of the method: as §3
[7] = test system: Prevotella melaninogenica; assay: Antibacterial activity against Prevotella melaninogenica; format: functional; summary of the method: as §2
Bacteroides ovatus = assay: Antibacterial activity against Bacteroides ovatus; format: functional; summary of the method: as §2
Cutibacterium acnes = assay: Antibacterial activity against Propionibacterium acnes; format: functional
Streptococcus pneumoniae [8] = assay: Antibacterial activity against penicillin-resistant Streptococcus pneumoniae; format: functional; summary of the method: as §3
Prevotella sp. = assay: Antibacterial activity against Prevotella sp.; format: functional; summary of the method: as §2
Enterococcus faecalis [9] = assay: Antibacterial activity against VanA-resistant Enterococcus faecalis; format: functional; summary of the method: as §3
Enterococcus faecalis [10] = assay: Antibacterial activity against Enterococcus faecalis; format: functional; summary of the method: as §3
Shigella sonnei = assay: Antibacterial activity against Shigella sonnei; format: functional; summary of the method: as §4
Haemophilus influenzae [11] = assay: Antibacterial activity against beta-lactamase negative Haemophilus influenzae; format: functional; summary of the method: as §5
Burkholderia cepacia = assay: Antibacterial activity against Burkholderia cepacia; format: functional; summary of the method: as §4
Proteus mirabilis = assay: Antibacterial activity against Proteus mirabilis; format: functional; summary of the method: as §4
[12] = test system: Staphylococcus haemolyticus; assay: Antibacterial activity against Staphylococcus haemolyticus; format: functional; summary of the method: as §7
Enterococcus gallinarum = assay: Antibacterial activity against Enterococcus gallinarum; format: functional
[13] = test system: Peptoniphilus asaccharolyticus; assay: Antibacterial activity against Peptostreptococcus asaccharolyticus; format: functional; summary of the method: as §2
Prevotella corporis = assay: Antibacterial activity against Prevotella corporis; format: functional; summary of the method: as §2
Salmonella enteritidis = assay: Antibacterial activity against Salmonella enterica serovar Enteritidis; format: functional, Salmonella enterica subsp. enterica serovar Enteritidis; summary of the method: as §4
Neisseria meningitidis = assay: Antibacterial activity against Neisseria meningitidis; format: functional; summary of the method: as §6
[14] = test system: Stenotrophomonas maltophilia; assay: Antibacterial activity against Stenotrophomonas maltophilia; format: functional; summary of the method: as §4
Enterococcus faecium [15] = assay: Antibacterial activity against Enterococcus faecium; format: functional; summary of the method: as §3
Listeria monocytogenes = assay: Antibacterial activity against Listeria monocytogenes; format: functional; summary of the method: as §7
Pseudomonas aeruginosa = assay: Antibacterial activity against Pseudomonas aeruginosa; format: functional; summary of the method: as §4
[16] = test system: Enterococcus casseliflavus; assay: Antibacterial activity against Enterococcus casseliflavus; format: functional
Finegoldia magna = assay: Antibacterial activity against Peptostreptococcus magnus; format: functional; summary of the method: as §2
Staphylococcus warneri = assay: Antibacterial activity against Staphylococcus warneri; format: functional; summary of the method: as §4
Prevotella bivia = assay: Antibacterial activity against Prevotella bivia; format: functional; summary of the method: as §2
Prevotella buccae = assay: Antibacterial activity against Prevotella buccae; format: functional; settings: Segatella buccae; summary of the method: as §2
Klebsiella pneumoniae = assay: Antibacterial activity against Klebsiella pneumoniae; format: functional; summary of the method: as §4
Streptococcus viridans = assay: Antibacterial activity against Streptococcus viridans; format: functional; summary of the method: as §1
Fusobacterium nucleatum = assay: Antibacterial activity against Fusobacterium nucleatum; format: functional; summary of the method: as §2
Staphylococcus aureus = assay: Antibacterial activity against vancomycin-intermediate Staphylococcus aureus; format: functional; summary of the method: as §3
Enterococcus faecalis [17] = assay: Antibacterial activity against beta-lactamase positive Enterococcus faecalis; format: functional
Summary of the method: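 MIC by CLSI broth microdilution for nonfastidious organisms, in cation-adjusted Mueller-Hinton broth incubated at 35°C.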

Moraxella catarrhalis = assay: Antibacterial activity against beta-lactamase negative Moraxella catarrhalis; format: functional

Cc1c(N2CC[C@@H]([C@H](C)N)C2)c(F)cc2c(=O)n(N)c(=O)n(C3CC3)c12
MIC50 (Streptococcus mitis): 0.03 µg/mL (≈ 0.083 µM) | MIC90 (Streptococcus mitis): 0.03 µg/mL (≈ 0.083 µM) | MIC [1]: 0.06 µg/mL (≈ 0.166 µM) | MIC50 (Streptococcus pyogenes): 0.03 µg/mL (≈ 0.083 µM) | MIC90 (Streptococcus pyogenes): 0.03 µg/mL (≈ 0.083 µM) | MIC50 (Enterococcus faecium [2]): 1 µg/mL (≈ 2.77 µM) | MIC90 (Enterococcus faecium [2]): 2 µg/mL (≈ 5.53 µM) | MIC50 (Acinetobacter sp.): 1 µg/mL (≈ 2.77 µM) | MIC90 (Acinetobacter sp.): 8 µg/mL (≈ 22.1 µM) | MIC50 (Shigella dysenteriae): 0.5 µg/mL (≈ 1.38 µM) | MIC90 (Shigella dysenteriae): 1 µg/mL (≈ 2.77 µM) | MIC50 (Haemophilus influenzae [3]): 0.125 µg/mL (≈ 0.346 µM) | MIC90 (Haemophilus influenzae [3]): 0.25 µg/mL (≈ 0.692 µM) | MIC50 (Streptococcus sanguinis): 0.03 µg/mL (≈ 0.083 µM) | MIC90 (Streptococcus sanguinis): 0.03 µg/mL (≈ 0.083 µM) | MIC (Fusobacterium sp.): 0.06 µg/mL (≈ 0.166 µM) | MIC50 (Neisseria gonorrhoeae): 0.25 µg/mL (≈ 0.692 µM) | MIC90 (Neisseria gonorrhoeae): 0.5 µg/mL (≈ 1.38 µM) | MIC50 (Legionella pneumophila): 0.25 µg/mL (≈ 0.692 µM) | MIC90 (Legionella pneumophila): 0.25 µg/mL (≈ 0.692 µM) | MIC50 (Shigella flexneri): 0.5 µg/mL (≈ 1.38 µM) | MIC90 (Shigella flexneri): 1 µg/mL (≈ 2.77 µM) | MIC50 (Streptococcus pneumoniae [4]): 0.03 µg/mL (≈ 0.083 µM) | MIC90 (Streptococcus pneumoniae [4]): 0.06 µg/mL (≈ 0.166 µM) | MIC50 (Serratia marcescens): 2 µg/mL (≈ 5.53 µM) | MIC90 (Serratia marcescens): 16 µg/mL (≈ 44.3 µM) | MIC50 (Streptococcus pneumoniae [5]): 0.03 µg/mL (≈ 0.083 µM) | MIC90 (Streptococcus pneumoniae [5]): 0.06 µg/mL (≈ 0.166 µM) | MIC50 (Corynebacterium jeikeium): 0.25 µg/mL (≈ 0.692 µM) | MIC90 (Corynebacterium jeikeium): 0.25 µg/mL (≈ 0.692 µM) | MIC50 (Enterococcus faecalis [6]): 0.25 µg/mL (≈ 0.692 µM) | MIC90 (Enterococcus faecalis [6]): 0.25 µg/mL (≈ 0.692 µM) | MIC50 [7]: 0.25 µg/mL (≈ 0.692 µM) | MIC90 [7]: 1 µg/mL (≈ 2.77 µM) | MIC50 (Bacteroides ovatus): 4 µg/mL (≈ 11.1 µM) | MIC90 (Bacteroides ovatus): 16 µg/mL (≈ 44.3 µM) | MIC50 (Cutibacterium acnes): 2 µg/mL (≈ 5.53 µM) | MIC90 (Cutibacterium acnes): 4 µg/mL (≈ 11.1 µM) | MIC50 (Streptococcus pneumoniae [8]): 0.03 µg/mL (≈ 0.083 µM) | MIC90 (Streptococcus pneumoniae [8]): 0.03 µg/mL (≈ 0.083 µM) | MIC50 (Prevotella sp.): 0.25 µg/mL (≈ 0.692 µM) | MIC90 (Prevotella sp.): 1 µg/mL (≈ 2.77 µM) | MIC (Enterococcus faecalis [9]): 0.125 µg/mL (≈ 0.346 µM) | MIC50 (Enterococcus faecalis [10]): 0.125 µg/mL (≈ 0.346 µM) | MIC90 (Enterococcus faecalis [10]): 0.25 µg/mL (≈ 0.692 µM) | MIC50 (Shigella sonnei): 0.5 µg/mL (≈ 1.38 µM) | MIC90 (Shigella sonnei): 1 µg/mL (≈ 2.77 µM) | MIC50 (Haemophilus influenzae [11]): 0.125 µg/mL (≈ 0.346 µM) | MIC90 (Haemophilus influenzae [11]): 0.25 µg/mL (≈ 0.692 µM) | MIC50 (Burkholderia cepacia): 32 µg/mL (≈ 88.5 µM) | MIC90 (Burkholderia cepacia): 64 µg/mL (≈ 177 µM) | MIC50 (Proteus mirabilis): 1 µg/mL (≈ 2.77 µM) | MIC90 (Proteus mirabilis): 2 µg/mL (≈ 5.53 µM) | MIC50 [12]: 0.125 µg/mL (≈ 0.346 µM) | MIC90 [12]: 0.5 µg/mL (≈ 1.38 µM) | MIC50 (Enterococcus gallinarum): 0.25 µg/mL (≈ 0.692 µM) | MIC90 (Enterococcus gallinarum): 0.25 µg/mL (≈ 0.692 µM) | MIC [13]: 0.03 µg/mL (≈ 0.083 µM) | MIC50 (Prevotella corporis): 0.25 µg/mL (≈ 0.692 µM) | MIC90 (Prevotella corporis): 1 µg/mL (≈ 2.77 µM) | MIC50 (Salmonella enteritidis): 0.5 µg/mL (≈ 1.38 µM) | MIC90 (Salmonella enteritidis): 1 µg/mL (≈ 2.77 µM) | MIC50 (Neisseria meningitidis): 0.25 µg/mL (≈ 0.692 µM) | MIC90 (Neisseria meningitidis): 0.5 µg/mL (≈ 1.38 µM) | MIC50 [14]: 8 µg/mL (≈ 22.1 µM) | MIC90 [14]: 64 µg/mL (≈ 177 µM) | MIC50 (Enterococcus faecium [15]): 1 µg/mL (≈ 2.77 µM) | MIC90 (Enterococcus faecium [15]): 2 µg/mL (≈ 5.53 µM) | MIC50 (Listeria monocytogenes): 0.125 µg/mL (≈ 0.346 µM) | MIC90 (Listeria monocytogenes): 0.25 µg/mL (≈ 0.692 µM) | MIC50 (Pseudomonas aeruginosa): 4 µg/mL (≈ 11.1 µM) | MIC90 (Pseudomonas aeruginosa): 32 µg/mL (≈ 88.5 µM) | MIC50 [16]: 0.25 µg/mL (≈ 0.692 µM) | MIC90 [16]: 0.25 µg/mL (≈ 0.692 µM) | MIC (Finegoldia magna): 0.03 µg/mL (≈ 0.083 µM) | MIC (Staphylococcus warneri): 0.06 µg/mL (≈ 0.166 µM) | MIC50 (Prevotella bivia): 0.25 µg/mL (≈ 0.692 µM) | MIC90 (Prevotella bivia): 1 µg/mL (≈ 2.77 µM) | MIC50 (Prevotella buccae): 0.25 µg/mL (≈ 0.692 µM) | MIC90 (Prevotella buccae): 1 µg/mL (≈ 2.77 µM) | MIC50 (Klebsiella pneumoniae): 2 µg/mL (≈ 5.53 µM) | MIC90 (Klebsiella pneumoniae): 4 µg/mL (≈ 11.1 µM) | MIC50 (Streptococcus viridans): 0.03 µg/mL (≈ 0.083 µM) | MIC90 (Streptococcus viridans): 0.03 µg/mL (≈ 0.083 µM) | MIC (Fusobacterium nucleatum): 0.06 µg/mL (≈ 0.166 µM) | MIC (Staphylococcus aureus): 0.125 µg/mL (≈ 0.346 µM) | MIC (Enterococcus faecalis [17]): 0.06 µg/mL (≈ 0.166 µM) | MIC50 (Moraxella catarrhalis): 0.25 µg/mL (≈ 0.692 µM) | MIC90 (Moraxella catarrhalis): 0.5 µg/mL (≈ 1.38 µM)
